Results as given in ChEMBL document CHEMBL5214897, “Modular Design of Membrane-Active Antibiotics: From Macromolecular Antimicrobials to Small Scorpionlike Peptidomimetics” (J Med Chem, 2021).
In brackets after ≈: the same amount, converted by molar mass. Activity calls are given as the source filed them. The rule behind the calls is not given here.

Experiments:
Escherichia coli = assay: Antibacterial activity against Escherichia coli assessed as bacterial growth inhibition incubated for 16 hrs by microplate reader assay; assay type: functional
Summary of the method: (§1)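 Strains E. coli ATCC 25922, K. pneumoniae ATCC 13383, P. aeruginosa ATCC 27853 grown in TSB at 37 °C for 16 h with shaking, subcultured 6 h to mid-log.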

Enterococcus faecalis = assay: Antibacterial activity against vancomycin-resistant Enterococcus faecalis assessed as bacterial growth inhibition incubated for 16 hrs by microplate reader assay; assay type: functional
Summary of the method: (§2)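 Strains grown in TSB at 37 °C for 16 h with shaking, subcultured 6 h to mid-log. 10^6 CFU/mL bacteria mixed 1:1 with compound over 0.75 to 25 μg/mL. Incubated at 37 °C for 16 h; MIC read on a microplate reader.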

Pseudomonas aeruginosa = assay: Antibacterial activity against Pseudomonas aeruginosa assessed as bacterial growth inhibition incubated for 16 hrs by microplate reader assay; assay type: functional; summary of the method: as §1
[1] = test system: Staphylococcus epidermidis; assay: Antibacterial activity against methicillin-resistant Staphylococcus epidermidis assessed as bacterial growth inhibition incubated for 16 hrs by microplate reader assay; assay type: functional; summary of the method: as §2
Staphylococcus aureus [2] = assay: Antibacterial activity against methicillin-resistant Staphylococcus aureus assessed as bacterial growth inhibition incubated for 16 hrs by microplate reader assay; assay type: functional; summary of the method: as §2
[3] = Hemolytic activity in human RBC assessed as hemolysis incubated for 1 hr by microplate reader assay; assay type: toxicity, cell-based, Erythrocyte; conditions: human red blood cells (erythrocytes)
Summary of the method: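 Fresh human erythrocytes washed in 1× PBS (700 g, 10 min), made to 5% suspension, mixed 1:1 with compound (250 to 1.95 µg/mL), 37 °C for 1 h. After centrifugation, supernatant diluted in PBS and A540 read; 2% Triton-100 = 100%, PBS = 0%; HC50 derived from % hemolysis.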

[4] = Therapeutic index, ratio of HC50 for Hemolytic activity in human RBC to MIC for Antibacterial activity against methicillin-resistant Staphylococcus aureus; assay type: toxicity
Klebsiella pneumoniae = assay: Antibacterial activity against Klebsiella pneumoniae assessed as bacterial growth inhibition incubated for 16 hrs by microplate reader assay; assay type: functional; summary of the method: as §1
Staphylococcus aureus [5] = assay: Antibacterial activity in ICR mouse infected with methicillin-resistant Staphylococcus aureus assessed as reduction in colony growth at 5 mg/ml,sc measured after 48 hrs; assay type: functional
Summary of the method: (§3)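 Female ICR mice (16–20 g), anaesthetised and dorsum shaved. Subcutaneous abscess made with 100 μL MRSA at 1×10^8 CFU/mL. After 30 min, 100 μL of compound in sterile PBS (0.5 or 5 mg/mL) injected into the infection site; PBS controls. At 48 h: skin imaged, abscess bacteria plate-counted, H&E histology, IL-6 and TNF-α measured in skin homogenate by ELISA.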

Staphylococcus aureus [6] = assay: Antibacterial activity in ICR mouse infected with methicillin-resistant Staphylococcus aureus assessed as reduction in TNF-alpha level at 5 mg/ml,sc measured after 48 hrs by ELISA assay; assay type: functional, organism-based; summary of the method: as §3
Staphylococcus aureus [7] = assay: Antibacterial activity in ICR mouse infected with methicillin-resistant Staphylococcus aureus assessed as reduction in skin inflammatory cells at 5 mg/ml,sc measured after 48 hrs by H and E staining based analysis; assay type: functional, organism-based; summary of the method: as §3
[8] = Toxicity in ICR mouse infected with methicillin-resistant Staphylococcus aureus assessed as histopathological abnormalities in liver at […],sc measured after 48 hrs by H and E staining based assay; assay type: organism-based; conditions: in vivo
Summary of the method: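 MRSA abscess model in female ICR mice: 100 μL compound in PBS (0.5 or 5 mg/mL) injected subcutaneously at the infection site 30 min after inoculation. Major organs harvested and examined by H&E staining for systemic toxicity.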

Staphylococcus aureus [9] = assay: Antibacterial activity in ICR mouse infected with methicillin-resistant Staphylococcus aureus assessed as reduction in microbial burden at 5 mg/ml,sc measured after 48 hrs; assay type: functional; design: scale not given: the % may be the effect or the level left; summary of the method: as §3
Staphylococcus aureus [10] = assay: Antibacterial activity in ICR mouse infected with methicillin-resistant Staphylococcus aureus assessed as reduction in IL-6 level at 5 mg/ml,sc measured after 48 hrs by ELISA assay; assay type: functional, organism-based; summary of the method: as §3
Staphylococcus aureus [11] = assay: Antibacterial activity in ICR mouse infected with methicillin-resistant Staphylococcus aureus assessed as presence of erythema at 5 mg/ml,sc measured after 48 hrs; assay type: functional, organism-based; summary of the method: as §3

| Compound | MIC (Escherichia coli) | MIC (Enterococcus faecalis) | MIC (Pseudomonas aeruginosa) | MIC [1] | MIC (Staphylococcus aureus [2]) | HC50 at 1 h [3] | selectivity ratio [4] | MIC (Klebsiella pneumoniae) | Activity (Staphylococcus aureus [5]) | Activity (Staphylococcus aureus [6]) | Activity (Staphylococcus aureus [7]) | Activity [8] | Activity (Staphylococcus aureus [9]) | Activity (Staphylococcus aureus [10]) | Activity (Staphylococcus aureus [11]) |
| --- | --- | --- | --- | --- | --- | --- | --- | --- | --- | --- | --- | --- | --- | --- | --- |
| CCCCCCCC(=O)NCCNC(=O)c1cc(NC(=O)CN(C[C@@H](N)CCCCN)C(=O)CC23CC4CC(CC(C4)C2)C3)cc(NC(=O)CN(C[C@@H](N)CCCCN)C(=O)CC23CC4CC(CC(C4)C2)C3)c1 | 4.5 µg/mL (≈ 4.43 µM) | 4.5 µg/mL (≈ 4.43 µM) | 4.5 µg/mL (≈ 4.43 µM) | 2 µg/mL (≈ 1.97 µM) | 2 µg/mL (≈ 1.97 µM) | > 250 µg/mL | > 125 | 4.5 µg/mL (≈ 4.43 µM) | – | – | – | – | – | – | – |
| CCCCCCCCCCCC(=O)NCCNC(=O)c1cc(NC(=O)CN(C[C@@H](N)CCCCN)C(=O)CC23CC4CC(CC(C4)C2)C3)cc(NC(=O)CN(C[C@@H](N)CCCCN)C(=O)CC23CC4CC(CC(C4)C2)C3)c1 | > 25 µg/mL | 4.5 µg/mL (≈ 4.2 µM) | > 25 µg/mL | 4.5 µg/mL (≈ 4.2 µM) | 4.5 µg/mL (≈ 4.2 µM) | 250 µg/mL | 55.5 | > 25 µg/mL | – | – | – | – | – | – | – |
| CCCCCCCCCCCC(=O)NCCNC(=O)c1cc(NC(=O)CNC[C@@H](N)CCCCN)cc(NC(=O)CNC[C@@H](N)CCCCN)c1 | > 25 µg/mL | – | – | – | > 25 µg/mL | > 250 µg/mL | – | – | – | – | – | – | – | – | – |
| CCCCCCCC(=O)NCCNC(=O)c1cc(NC(=O)CN(C[C@@H](N)CCCCN)C(=O)CCCCCCC)cc(NC(=O)CN(C[C@@H](N)CCCCN)C(=O)CCCCCCC)c1 | 4.5 µg/mL (≈ 4.92 µM) | 4.5 µg/mL (≈ 4.92 µM) | 4.5 µg/mL (≈ 4.92 µM) | 4.5 µg/mL (≈ 4.92 µM) | 4.5 µg/mL (≈ 4.92 µM) | > 250 µg/mL | > 55.5 | > 25 µg/mL | – | – | – | – | – | – | – |
| O=C(O)c1cn(C2CC2)c2cc(N3CCNCC3)c(F)cc2c1=O [CIPROFLOXACIN] | – | 0.9 µg/mL (≈ 2.72 µM) | 0.45 µg/mL (≈ 1.36 µM) | 0.45 µg/mL (≈ 1.36 µM) | 0.24 µg/mL (≈ 0.724 µM) | – | – | 0.9 µg/mL (≈ 2.72 µM) | 0.7 log10CFU/ml | Active | Active | Toxic | 81.1% | Active | Active |
| CCCCCCCC(=O)NCCNC(=O)c1cc(NC(=O)CN(C[C@@H](N)CCCCN)C(=O)CCCCC)cc(NC(=O)CN(C[C@@H](N)CCCCN)C(=O)CCCCC)c1 | > 25 µg/mL | – | – | – | > 25 µg/mL | > 250 µg/mL | – | – | – | – | – | – | – | – | – |
| CCCCCCCCCC(=O)NCCNC(=O)c1cc(NC(=O)CN(C[C@@H](N)CCCCN)C(=O)CC23CC4CC(CC(C4)C2)C3)cc(NC(=O)CN(C[C@@H](N)CCCCN)C(=O)CC23CC4CC(CC(C4)C2)C3)c1 | 19 µg/mL (≈ 18.2 µM) | 4.5 µg/mL (≈ 4.31 µM) | 2 µg/mL (≈ 1.92 µM) | 2 µg/mL (≈ 1.92 µM) | 1 µg/mL (≈ 0.958 µM) | > 250 µg/mL | > 250 | 4.5 µg/mL (≈ 4.31 µM) | – | – | – | – | – | – | – |
| CCCCCCCCCCNC(=O)c1cc(NC(=O)CN(C[C@@H](N)CCCCN)C(=O)CC23CC4CC(CC(C4)C2)C3)cc(NC(=O)CN(C[C@@H](N)CCCCN)C(=O)CC23CC4CC(CC(C4)C2)C3)c1 | > 25 µg/mL | 2 µg/mL (≈ 2.03 µM) | > 25 µg/mL | 9 µg/mL (≈ 9.12 µM) | 2 µg/mL (≈ 2.03 µM) | 125 µg/mL | 62.5 | > 25 µg/mL | – | – | – | – | – | – | – |
| CCCCCCCC(=O)NCCNC(=O)c1cc(NC(=O)CN(C[C@@H](N)CCCCN)C(=O)Cc2cccc3ccccc23)cc(NC(=O)CN(C[C@@H](N)CCCCN)C(=O)Cc2cccc3ccccc23)c1 | 4.5 µg/mL (≈ 4.5 µM) | > 25 µg/mL | > 25 µg/mL | 9 µg/mL (≈ 9.01 µM) | 9 µg/mL (≈ 9.01 µM) | > 250 µg/mL | > 27.8 | 4.5 µg/mL (≈ 4.5 µM) | – | – | – | – | – | – | – |
| CCCCCCCC(=O)NCCNC(=O)c1cc(NC(=O)CN(C[C@@H](N)CCCCN)C(=O)c2ccc(-c3ccccc3)cc2)cc(NC(=O)CN(C[C@@H](N)CCCCN)C(=O)c2ccc(-c3ccccc3)cc2)c1 | 9 µg/mL (≈ 8.79 µM) | 4.5 µg/mL (≈ 4.4 µM) | 4.5 µg/mL (≈ 4.4 µM) | 4.5 µg/mL (≈ 4.4 µM) | 4.5 µg/mL (≈ 4.4 µM) | > 250 µg/mL | > 55.5 | > 25 µg/mL | – | – | – | – | – | – | – |
| CCCCCCCC(=O)NCCNC(=O)c1cc(NC(=O)CN(C[C@@H](N)CCCCN)C(=O)c2ccc(Cl)cc2)cc(NC(=O)CN(C[C@@H](N)CCCCN)C(=O)c2ccc(Cl)cc2)c1 | > 25 µg/mL | – | – | – | > 25 µg/mL | > 250 µg/mL | – | – | – | – | – | – | – | – | – |
| CCCCCCCCNC(=O)c1cc(NC(=O)CN(C[C@@H](N)CCCCN)C(=O)CC23CC4CC(CC(C4)C2)C3)cc(NC(=O)CN(C[C@@H](N)CCCCN)C(=O)CC23CC4CC(CC(C4)C2)C3)c1 | 9 µg/mL (≈ 9.39 µM) | 4.5 µg/mL (≈ 4.7 µM) | 19 µg/mL (≈ 19.8 µM) | 4.5 µg/mL (≈ 4.7 µM) | 2 µg/mL (≈ 2.09 µM) | 125 µg/mL | 62.5 | 9 µg/mL (≈ 9.39 µM) | – | – | – | – | – | – | – |
| CCCCCCCC(=O)NCCNC(=O)c1cc(NC(=O)CN(C[C@@H](N)CCCCN)C(=O)c2cccc(Cl)c2)cc(NC(=O)CN(C[C@@H](N)CCCCN)C(=O)c2cccc(Cl)c2)c1 | > 25 µg/mL | – | – | – | > 25 µg/mL | > 250 µg/mL | – | – | – | – | – | – | – | – | – |
| CCCCCCCCCCCC(=O)NCCNC(=O)c1cc(NC(=O)CN(C[C@@H](N)CCCCN)C(=O)CCCCCCC)cc(NC(=O)CN(C[C@@H](N)CCCCN)C(=O)CCCCCCC)c1 | > 25 µg/mL | > 25 µg/mL | > 25 µg/mL | 9 µg/mL (≈ 9.26 µM) | 4.5 µg/mL (≈ 4.63 µM) | > 250 µg/mL | > 55.5 | > 25 µg/mL | – | – | – | – | – | – | – |
| CCCCCCNC(=O)c1cc(NC(=O)CN(C[C@@H](N)CCCCN)C(=O)CC23CC4CC(CC(C4)C2)C3)cc(NC(=O)CN(C[C@@H](N)CCCCN)C(=O)CC23CC4CC(CC(C4)C2)C3)c1 | 9 µg/mL (≈ 9.67 µM) | 2 µg/mL (≈ 2.15 µM) | 4.5 µg/mL (≈ 4.84 µM) | 2 µg/mL (≈ 2.15 µM) | 2 µg/mL (≈ 2.15 µM) | 125 µg/mL | 62.5 | 9 µg/mL (≈ 9.67 µM) | – | – | – | – | – | – | – |
